Screening results: PubChem, Broad Institute
S100A4 MyoIIA = inhibitors of S100A4-myosin IIA peptide binding, primary screen, biochemical, fluorescence polarization, TAMRA-MyoIIA peptide; Protein S100-A4 (Homo sapiens), P26447; inhibition, % at 10.7 µM; 0.14% of 360,000 active;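 active = mean inhibition of at least 70% across replicates, with every replicate also reaching that level; inconclusive = mean inhibition reaches 70% but some replicates fall short; inactive = mean inhibition below 70%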
Target sequence (P26447 whole entry, looked up): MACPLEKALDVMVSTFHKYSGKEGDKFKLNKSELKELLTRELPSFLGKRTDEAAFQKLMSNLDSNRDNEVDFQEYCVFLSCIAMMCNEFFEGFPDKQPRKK
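incubation = readout 5 min after mixing, signal stable up to 60 min | system = S100A4 monomer protein | buffer or medium = HEPES pH 7.2 with CaCl2, KCl, NaCl, DTT, Triton | benchmarks = neutral control DMSO, positive control TFP | also added = fluorescent myosin IIA peptide, 5 nM | compound dosing = one concentration per compound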
DENV2 CPE = inhibitors of DENV2 cytopathic effect, primary screen, cell-based, plate reader, single concentration; CPE inhibition, % at 9.99 µM; AID 651640, 2012; 1.7% of 350,000 active; DENV2-infected cells, cytopathic effect rescue; in the data active = CPE inhibition above about 20%, passing the limit was not always enough; inconclusive = no clear call, values can overlap the other calls; tested in BHK-21 cells
PGC1a acetyl inh = inhibitors of PGC1a acetylation signal, primary screen, cell-based, U2OS, AlphaScreen, inhibitor mode; 0.17% of 350,000 active; inhibition, % at 15.6 µM; AlphaScreen anti-acetyl-lysine; with virally co-expressed GCN5 acetyltransferase;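 active = every replicate shows inhibition of at least 40%; inconclusive = mean inhibition at least 40% but some replicate below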
C2C12 statin = suppressors of statin myotoxicity in C2C12 myotubes, primary screen, cell-based, single point, plate reader; AID 602340, 2012; 0.78% of 330,000 active; rescue of ATP level, % at 7.49 µM; C2C12 myotubes + simvastatin, ATP luminescence, 48 h; scaled: DMSO 0, geranylgeraniol control 100;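 active = mean ATP rescue above about 67%, or every replicate alone reaching that limit, limit read from the data, passing the limit was not always enough; inconclusive = no clear call, values can overlap the other calls; inactive = mean under the limit and some replicate under it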;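 also: myotubes were challenged with 10 µM simvastatin during compound exposure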
SIRT5 block = SIRT5 desuccinylase inhibitors, primary screen, biochemical, fluorescence imaging, single point, set 5; Purified SirT5, succinyl-peptide AMC, trypsin-coupled fluorescence; inhibition, % at 15 µM; 1.1% of 330,000 active; in the data active = inhibition above about 15%; inconclusive = no clear call, values can overlap the other calls
Target sequence (Q9NXA8 whole entry, looked up): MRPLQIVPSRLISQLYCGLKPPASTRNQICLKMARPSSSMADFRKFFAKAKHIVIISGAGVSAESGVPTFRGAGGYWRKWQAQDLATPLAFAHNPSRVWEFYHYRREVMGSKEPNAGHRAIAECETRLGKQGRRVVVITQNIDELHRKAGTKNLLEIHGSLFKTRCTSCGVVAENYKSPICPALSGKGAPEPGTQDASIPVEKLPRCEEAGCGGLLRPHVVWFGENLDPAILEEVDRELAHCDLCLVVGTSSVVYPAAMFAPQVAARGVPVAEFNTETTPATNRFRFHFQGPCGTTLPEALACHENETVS
Hits are given with their value; i = inactive; ? = inconclusive; nt = not tested or not shown; ! = not confirmed by another sample. This is a sample that favours compounds with a hit; in the whole collection about 2.9% have one here.

SMILES	S100A4 MyoIIA	DENV2 CPE	PGC1a acetyl inh	C2C12 statin	SIRT5 block
O=C(C[C@@H]1CC[C@H](NC(=O)c2ccccc2)[C@H](CO)O1)NCc1ccc(Oc2ccccc2)cc1	i	i	i	i	i
C[C@@H]1CN([C@@H](C)CO)C(=O)Cc2cc(NC(=O)Nc3ccc4c(c3)OCO4)ccc2O[C@H]1CN(C)CC1CC1	i	i	nt	i	i
O=C(Nc1ccc(SC(F)F)cc1)C1CC(=O)N(Cc2ccccc2)C1 (centres undefined)	i	21.8	i	nt	i
COc1ccc(S(=O)(=O)N(C)C[C@H]2Oc3ccc(NC(=O)NC4CCCCC4)cc3C(=O)N([C@@H](C)CO)C[C@@H]2C)cc1	i	i	i	i	18.8
C[C@H](CO)N1C[C@H](C)[C@@H](CN(C)Cc2ccccn2)Oc2ncc(Br)cc2C1=O	i	i	i	i	25!
CCCC#Cc1ccc([C@@H]2[C@@H](CO)N3C(=O)CN(C(=O)Nc4ccc(F)cc4)C[C@H]23)cc1	i	36	i	nt	i
CO[C@H]1CN(C)C(=O)c2cc(NC(=O)c3ccc(-c4ccccc4)cc3)ccc2OC[C@H](C)NC[C@@H]1C	i	23	i	i	i
COc1ccc(S(=O)(=O)Nc2ccc3c(c2)C(=O)N([C@H](C)CO)C[C@@H](C)[C@H](CN(C)S(=O)(=O)c2ccc(Cl)cc2)OCCCC[C@H](C)O3)cc1	i	i	i	nt	20.3
O=C(Nc1ccc(F)c(F)c1)C1CCCN(S(=O)(=O)c2cnc[nH]2)C1 (centres undefined)	nt	nt	i	97.5	nt
Oc1ccc(/C=N/Nc2nc(-c3ccc(Cl)cc3)cc(C(F)(F)F)n2)cc1	i	i	64.1	i	i
CC(=O)Oc1ccccc1C(=O)OCO/N=[N+](\[O-])N1CCC[C@H]1C(=O)O	i	i	i	nt	i
CCCC#Cc1ccc2c(c1)O[C@H](CN(C)S(=O)(=O)c1cccc(OC)c1)[C@H](C)CN([C@H](C)CO)S2(=O)=O	i	i	i	i	17!
O=C(O)[C@@H]1[C@@H](CO)[C@@H]2Cn3c(ccc(/C=C/c4ccccc4)c3=O)[C@@H]2N1C(=O)C1CCCC1	110	i	i	nt	i
Cc1noc(C)c1S(=O)(=O)N(C)C[C@@H]1Oc2ccc(NC(=O)C3CCCCC3)cc2CC(=O)N([C@H](C)CO)C[C@@H]1C	i	i	i	i	i
CCc1ccc(NC(=O)CSCc2nc(N)nc(Nc3ccccc3CC)n2)cc1	nt	nt	i	i	nt
O=C(CCl)Nc1cc(SCC(O)CO)cc([N+](=O)[O-])c1 (centres undefined)	i	i	53	nt	i
N#C[C@@H]1[C@H](c2ccc(C3=CCCC3)cc2)[C@H](CO)N1C(=O)NC1CCCCC1	i	i	nt	nt	i
CNC[C@H]1Oc2ccc(NC(=O)C3CCCCC3)cc2CC(=O)N([C@H](C)CO)C[C@H]1C	i	i	i	i	i
C[C@@H]1CCCCO[C@H](CN(C)S(=O)(=O)c2ccccc2)[C@H](C)CN([C@@H](C)CO)C(=O)c2cc(NS(C)(=O)=O)ccc2O1	i	nt	i	i	i
COc1ccc(NC(=O)N(C)C[C@@H]2Oc3ccc(NS(=O)(=O)c4c(C)noc4C)cc3C(=O)N([C@@H](C)CO)C[C@@H]2C)cc1	i	27	i	i	i
Cc1cc2nc(-c3cccc(Cl)c3)c(CC3CCCCC3)n2c(C)c1Br	i	98	nt	nt	i
C[C@@H]1CN([C@H](C)CO)C(=O)c2cc(NS(=O)(=O)c3ccc(F)cc3)ccc2O[C@@H]1CN(C)Cc1ccncc1	i	i	i	i	i
CCCCN1C[C@H](Cc2ccccc2)[C@@H](CC(=O)Nc2ccccc2)C1=O	i	55.7	i	i	nt
C[C@@H]1CCCCO[C@H](CN(C)CC2CC2)[C@H](C)CN([C@H](C)CO)C(=O)c2cc(NS(=O)(=O)c3ccc(F)cc3)ccc2O1	i	29.1	i	nt	i
COc1ccc(S(=O)(=O)N2CCOCC2)cc1NC(=O)c1cccc2c(=O)c(C)c(-c3ccccc3)oc12	i	i	i	i	26.7
SMILES	S100A4 MyoIIA	DENV2 CPE	PGC1a acetyl inh	C2C12 statin	SIRT5 block
CC1Cc2ccccc2N1C(=O)CSc1nnnn1C (centres undefined)	nt	nt	i	i	nt
O=C(c1ccccc1)N1[C@H](CO)[C@H](c2ccccc2)C12CN(CCC(F)(F)F)C2	i	20	i	nt	i
COc1ccc(S(=O)(=O)N2CCCCCC2)cc1C(=O)N(C)CC(=O)Nc1ccc(F)cc1	i	i	i	i	20
CC(C)=NNC(=O)CN1C(=O)NC2NC(=O)NC21 (centres undefined)	i	34	i	i	i
Cn1cnc(CCNC(=O)C[C@H]2CC[C@@H]3[C@H](COC[C@@H](O)CN3C(=O)Nc3ccccc3)O2)c1	i	i	i	i	i
COc1ccc(-c2ccc(/C=N/NC(=O)Cc3nnc(N)s3)o2)cc1Cl	i	i	56.8	nt	i
COc1ccc(S(=O)(=O)Nc2ccc3c(c2)C(=O)N([C@@H](C)CO)C[C@@H](C)[C@@H](CN(C)S(=O)(=O)c2ccc(C)cc2)OCCCC[C@@H](C)O3)cc1	i	i	i	nt	i
O=C(NCc1ccco1)C1CCCN(c2ncnc3c2nc2n3CCCCC2)C1 (centres undefined)	i	25	i	i	i
COc1ccc(CN(C)C[C@H]2Oc3ccc(NS(=O)(=O)c4ccccc4)cc3C(=O)N([C@H](C)CO)C[C@H]2C)cc1	i	i	i	i	i
CCCNC(=O)N(C)C[C@H]1Oc2ncc(Br)cc2C(=O)N([C@@H](C)CO)C[C@@H]1C	nt	i	i	i	i
Nc1c(C(=O)N/N=C/c2ccc([N+](=O)[O-])cc2)cnn1-c1ccccc1	i	46	i	i	i
O=C([C@H]1N[C@H]2c3ccc(C4=CCCCC4)c(=O)n3C[C@H]2[C@@H]1CO)N1CCc2ccccc2C1	nt	nt	i	i	nt
CO[C@H]1CN(C)C(=O)c2cc(NC(C)=O)ccc2OC[C@@H](C)N(Cc2ccc(F)cc2)C[C@H]1C	i	i	i	i	i
Cc1noc(C)c1S(=O)(=O)Nc1ccc2c(c1)CC(=O)N([C@@H](C)CO)C[C@H](C)[C@H](CN(C)S(C)(=O)=O)O2	nt	i	i	i	nt
C[C@H](CO)N1C[C@H](C)[C@H](CN(C)C(=O)Nc2ccc3c(c2)OCO3)Oc2c(NC(=O)Nc3ccc(C(F)(F)F)cc3)cccc2C1=O	nt	i	i	i	nt
CCCNC(=O)N1C[C@@H]2N[C@H](C1)C2c1ccc(-c2ccccc2C)cc1 (some centres undefined)	nt	27	i	nt	nt
O=C(O)CCCN1C(=O)/C(=C/c2ccc(-c3nc4ccccc4s3)o2)SC1=S	nt	nt	i	i	nt
CCCCn1c(N)c(N(CC)C(=O)c2ccncc2)c(=O)[nH]c1=O	i	i	i	i	i
COc1ccc(CN(C)C[C@H]2OCCCC[C@H](C)Oc3ccc(NS(=O)(=O)c4cn(C)cn4)cc3C(=O)N([C@@H](C)CO)C[C@H]2C)cc1	i	i	i	nt	i
